The list is not random: actives were taken first. Their share in the collection is about 3.6%.
PERK inhibitor: block of dimerizer-induced PERK translation repression, primary screen, PERK inhibitor project, CHO PERK-DD cells, SEAP luminescence, HTS; Eukaryotic translation initiation factor 2-alpha kinase 3 (Homo sapiens), Q9NZJ5; CHO PERK-DD fusion, SEAP luminescence translation reporter; inhibition, % at 5.6 µM; 220,000 compounds, 0.17% hits; AID 1416, 2008;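 active means inhibition above the mean inhibition of all tested compounds plus 3 SD, set separately per screening campaign, cut at about 2.9% in these data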;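 further: PERK kinase domain activated by AP20187 dimerizer at 100 nM; 0% = DMSO with dimerizer and 100% = rapamycin at 8.4 µM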
Target sequence (Q9NZJ5 whole entry, looked up, the tested form may be a part): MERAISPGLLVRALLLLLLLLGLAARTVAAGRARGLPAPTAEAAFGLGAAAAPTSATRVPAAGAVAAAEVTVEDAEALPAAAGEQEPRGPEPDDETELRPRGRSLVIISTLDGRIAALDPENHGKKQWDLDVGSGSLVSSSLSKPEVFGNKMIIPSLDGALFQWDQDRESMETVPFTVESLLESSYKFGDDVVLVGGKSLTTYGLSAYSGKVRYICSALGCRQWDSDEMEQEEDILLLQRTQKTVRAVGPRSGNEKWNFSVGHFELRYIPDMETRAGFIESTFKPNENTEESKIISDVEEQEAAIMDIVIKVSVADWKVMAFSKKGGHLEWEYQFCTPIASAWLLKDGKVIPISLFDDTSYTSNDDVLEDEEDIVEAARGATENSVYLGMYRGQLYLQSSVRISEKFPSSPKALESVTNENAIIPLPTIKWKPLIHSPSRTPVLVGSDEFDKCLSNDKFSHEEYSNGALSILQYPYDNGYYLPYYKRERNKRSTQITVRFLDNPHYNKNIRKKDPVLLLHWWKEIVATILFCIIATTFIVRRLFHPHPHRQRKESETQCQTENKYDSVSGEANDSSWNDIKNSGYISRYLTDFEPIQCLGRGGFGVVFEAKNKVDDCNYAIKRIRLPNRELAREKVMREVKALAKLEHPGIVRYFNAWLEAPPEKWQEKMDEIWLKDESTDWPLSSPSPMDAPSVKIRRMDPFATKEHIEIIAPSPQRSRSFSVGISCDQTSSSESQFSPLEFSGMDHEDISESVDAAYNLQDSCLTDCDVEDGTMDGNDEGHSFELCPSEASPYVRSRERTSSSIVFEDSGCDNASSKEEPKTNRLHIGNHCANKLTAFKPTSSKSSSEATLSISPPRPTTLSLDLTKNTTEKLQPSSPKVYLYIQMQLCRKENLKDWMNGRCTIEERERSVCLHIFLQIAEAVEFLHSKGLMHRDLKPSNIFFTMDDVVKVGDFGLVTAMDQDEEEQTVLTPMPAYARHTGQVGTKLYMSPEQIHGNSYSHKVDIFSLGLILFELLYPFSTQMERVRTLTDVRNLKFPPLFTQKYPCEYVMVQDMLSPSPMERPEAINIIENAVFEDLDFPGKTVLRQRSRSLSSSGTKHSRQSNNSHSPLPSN
HSF1 inh: HSF1 inhibitors in luciferase reporter cells, primary screen, cell-based, NIH3T3, luminescence; NIH3T3-HGL HSE-luciferase, MG132-induced, luminescence 8 h; stronger effect = lower value; 300,000 compounds, 0.77% hits; activity change, negative = inhibition, % at 7.5 µM (by protocol);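 active means more than half of replicate wells show activity change below -50%, luminescence cut by over half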;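 further: luciferase reports HSF-1 transcriptional activity via heat shock element; 0% = median of DMSO wells and -100% = zero luminescence signal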
PolyA inhibitor: polyadenylation inhibitors in yeast reporter cells, primary screen, luminescence, S. cerevisiae; S. cerevisiae SKY197-pL101 polyadenylation reporter, beta-gal luminescence; efflux-impaired pdr1/pdr3 knockout yeast; score 100 = 6 SD above DMSO; 300,000 compounds, 0.02% hits; activity score, % at 12 µM;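 active means lowest replicate activity score at least 50, where 100 means six control SD above control mean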;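 further: yeast exposed to compound for 9 h at 30 °C; higher score means more reporter readthrough which indicates perturbed polyadenylation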
STAT3 act: IL-6 driven STAT3 reporter potentiators, primary screen, U3A cells, luciferase, luminescence, MLSCN library; IL-6 STAT3-luciferase reporter; 100% = signal with IL-6 EC80 alone; activation (% of control), % at 5.6 µM; 190,000 compounds, 0.91% hits;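 active means activation above the screen-wide mean of compound activation plus 3 SD, cut at about 130% in these data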;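 further: 0% = background luminescence of wells with medium and substrate only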
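Test system: STAT3-luciferase reporter U3A cells; Detection: reporter luminescence signal; Times: 1 h compound pre-exposure, 6 h IL-6 stimulation, 37 °C; Benchmarks: IL-6-only high control; Also added: IL-6 stimulus at 33 ng/mL final.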
Hsp70 act: Hsp70 transcriptional activators, primary screen, cell-based, HeLa, Hsp70 promoter luciferase, luminescence, 10 µM; HeLa Hsp70 promoter luciferase reporter; scaled: vehicle 0, proteasome-inhibitor control 100%; 200,000 compounds, 0.04% hits; activation, % at 10 µM;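 active means activation above the mean across all tested compounds plus 3 SD, cutoff set per campaign, cut at about 5.5% in these data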;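 further: 100% = MG132 at 30 µM as the positive control and 0% = DMSO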
AHR act: AHR activators, primary screen, cell-based, luminescence, luciferase reporter, human. activation, % at 5 µM. Aryl hydrocarbon receptor (Homo sapiens), P35869. 320,000 compounds, 2.5% hits. AHR-responsive luciferase reporter cells; in the data active means activation above about 47%;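 further: 0% = vehicle wells and 100% = reference agonist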
Starred values were filed as active, the others as inactive; ? = inconclusive; nt = not tested or not shown.

SMILES	PERK inhibitor	HSF1 inh	PolyA inhibitor	STAT3 act	Hsp70 act	AHR act
O=C(N/N=C/c1ccc2c(c1)OCO2)c1ccccn1	3	1	10	61	0	42
COC(=O)Nc1nnc(/C=C/c2ccc(OC)cc2)s1	1	10	5	107	0	55*
Cc1ccc(S(=O)(=O)c2nc(-c3ccccc3F)oc2N2CC(C)OC(C)C2)cc1 (configuration not stated)	nt	0	-18	nt	nt	-3
O=C(COC(=O)c1ccccn1)NC(=O)c1ccccc1	nt	nt	nt	nt	nt	0
COc1ccc(-c2cc(C(=O)Nc3cc(OC)cc(C(=O)Nc4cccc(C(F)(F)F)c4)c3)[nH]n2)cc1	nt	26	?	nt	nt	16
COc1cccc(/C=N/NC(=O)C(=O)N2CCCC2)c1O	0	5	0	113	0	3
O=C(NCC1CCCO1)C1CC(=O)N(c2ccc(Cl)cc2)C1 (configuration not stated)	nt	-13	8	nt	nt	2
CCN(CC(=O)Nc1c(F)cccc1F)C(=O)COc1ccc2c(C)cc(=O)oc2c1	2	-3	6	85	0	-4
C=CCn1c(NCc2c[nH]c3ccccc23)nc2ccccc21	0	17	-2	102	0	15
O=C(N/N=C/c1c[nH]c2ccccc12)c1cccc([N+](=O)[O-])c1	0	3	12	126	0	70*
Cc1cccc2sc(NC(=O)C3CC3)nc12	nt	9	-2	nt	nt	nt
CCC(C)Nc1nc(-c2cccc(OC)c2O)nc2ccccc12 (configuration not stated)	-1	-5	-36	113	0	11
Nc1ccc(C#Cc2c(-c3ccsc3)oc3ccc(N4CCOCC4)cc23)cc1	nt	-10	0	nt	nt	70*
C=CCn1c(SCC(=O)NC2CCCC2)nc2c([nH]c3ccccc32)c1=O	nt	1	-4	nt	nt	63*
CC[C@@]1(c2cccc(C)c2)C(=O)N(C(=O)OC)N1C(=O)OC	nt	-2	-3	nt	nt	2
COc1ccc(S(=O)(=O)NCC(=O)N(CC(=O)NCC2CCCO2)Cc2ccc(F)cc2)cc1 (configuration not stated)	nt	-2	-8	nt	nt	-2
Cc1cc2n(n1)C(c1c[nH]c3ccccc13)Nc1ccccc1-2 (configuration not stated)	0	1	-39	139*	0	43
O=C(C1CC(=O)N(c2ccc(Cl)cc2)C1)N1CCC(c2nc3ccccc3[nH]2)CC1 (configuration not stated)	nt	-8	-4	nt	nt	1
CCc1ccc(Nc2nnc(SCC(=O)Nc3sccc3C(N)=O)s2)cc1	0	5	-15	108	0	60*
C=CCSc1nc2ccccc2n1C(=O)/C=C/c1ccc(OC)c(OC)c1	0	44	16	109	0	-2
COCCN1Cc2cccc(C(=O)Nc3ccc4c(c3)OCCO4)c2C1=O	-1	-52*	-1	83	0	12
CC(C)c1ccc(C2=C(O)c3ccccc3C(=O)C2=O)cc1	0	6	2	85	0	54*
Nc1nc(SCc2ccccc2Cl)ns1	1	?	1	97	0	1
C=CCNc1nc(N)c(C(=C(C#N)C#N)c2ccc(Br)cc2)s1	1	-6	5	94	0	57*
CC1(O)c2ccccc2C(=O)N1CCc1ccccc1F (configuration not stated)	0	2	4	109	0	76*
SMILES	PERK inhibitor	HSF1 inh	PolyA inhibitor	STAT3 act	Hsp70 act	AHR act
Cc1nc2c(-c3ccc(F)cc3)cnn2c2c1CCC2	0	26	-7	107	0	71*
Cc1cc(C)cc(OCC(=O)N/N=C/c2ccccn2)c1	2	2	23	nt	nt	13
COc1ccc(-c2nn(-c3ccccc3)cc2C(N)=O)cc1OC	nt	3	-6	nt	nt	75*
CC(=O)Nc1sc(N/N=C\c2cccc(Cl)c2)nc1-c1cccs1	0	-3	-16	133*	0	32
CCCNC(=O)c1cccc(COc2ccccc2OC)c1	0	-21	24	85	0	11
Cc1ccc(/C(C#N)=C\c2cn(C)c3ccccc23)cc1	1	nt	nt	106	0	75*
COc1ccc2oc(C(=O)NNC(=O)c3ccc(F)cc3)c(C)c2c1	nt	10	19	nt	nt	-2
Cc1ccc(-c2cc3nc(C)cc(C)n3n2)cc1	0	3	3	152*	0	62*
CCc1ccc(NC(=O)C2CC(=O)N(C(C)C)C2)cc1 (configuration not stated)	1	3	-28	100	0	78*
CCCn1c(NC(=O)c2ccc(F)cc2)nc2ccccc21	0	3	-9	102	0	53*
CCc1ccc(C(=O)Nc2nc3ccccc3[nH]2)cc1	nt	-23	-12	nt	nt	51*
COc1ccc(-n2c(SCC(=O)NCC3CCCO3)nc3c([nH]c4ccccc43)c2=O)cc1 (configuration not stated)	nt	-3	1	nt	nt	8
CCOCCc1nnc(NC(=O)c2cccs2)s1	0	-5	1	99	0	74*
CCOC(=O)N1C(=O)[C@@](CC)(c2ccccc2)N1C(=O)OCC	nt	-55*	-5	nt	nt	3
CCCCCCCCNC1=CC(=O)CC(C)(C)C1	-2	-1	-9	nt	nt	3
O=C(CNc1ccccc1)c1ccc([N+](=O)[O-])cc1	0	0	3	113	0	63*
CCOC(=O)CC(=O)CSc1nnc2sc3ccccc3n12	0	nt	nt	96	0	26
Cc1cc(C(=O)NNS(=O)(=O)c2ccc(F)cc2)nn1C(C)(C)C	0	-71*	9	nt	nt	6
O=C1CN(C(=O)COC(=O)CCS(=O)(=O)c2ccccc2Cl)c2ccccc2N1	nt	nt	nt	nt	nt	3
COC(=O)c1cc(-c2ccc3c(c2)OCO3)nc2ccccc12	0	3	5	91	0	4
CN(CC(=O)Nc1ccc(Cl)c(C(F)(F)F)c1)C(=O)c1cc(=O)c2ccccc2o1	nt	nt	nt	nt	nt	1

Assay outcomes: PubChem BioAssay, several laboratories
